ChEMBL document CHEMBL4350954, “Identification of Thienopyrimidine Scaffold as an Inhibitor of the ABC Transport Protein ABCC1 (MRP1) and Related Transporters Using a Combined Virtual Screening Approach” (J Med Chem, 2019)

Key:
ABCC1 (MRP1) [1] = target: ABCC1 (MRP1) (Homo sapiens, UniProt P33527); assay: Inhibition of ABCC1 in human H69AR cells at 10 uM preincubated for 30 mins followed by calcein-AM addition measured at 60 secs time interval by fluorescence assay relative to control; type: cell-based; conditions: probe calcein-AM
Procedure, shortened: (§1)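 Calcein AM accumulation assay in H69AR small-cell lung cancer cells, which express only ABCC1. Inhibited efflux lets calcein AM build up intracellularly, where esterases cleave it to fluorescent calcein. The screen used 10 µM, scaled to a standard ABCC1 inhibitor at 10 µM as 100%. Hits reaching ≥20% inhibition (+SEM) went on to IC50 curves, constrained to that 100% maximum. Values are means of ≥3 independent experiments in duplicate ± SEM.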

[2] = target: T1, Broad substrate specificity ATP-binding cassette transporter ABCG2 (Homo sapiens, UniProt Q9UNQ0); assay: Reversal of ABCG2-mediated multidrug resistance in human MCF-7/MX cells assessed as resistance factor by measuring [GI50(resistant cell line without or with compound)/ GI50(sensitive cell line)] incubated for 72 hrs by MTT assay (reference value: 789)
T1 sequence (Q9UNQ0 whole entry): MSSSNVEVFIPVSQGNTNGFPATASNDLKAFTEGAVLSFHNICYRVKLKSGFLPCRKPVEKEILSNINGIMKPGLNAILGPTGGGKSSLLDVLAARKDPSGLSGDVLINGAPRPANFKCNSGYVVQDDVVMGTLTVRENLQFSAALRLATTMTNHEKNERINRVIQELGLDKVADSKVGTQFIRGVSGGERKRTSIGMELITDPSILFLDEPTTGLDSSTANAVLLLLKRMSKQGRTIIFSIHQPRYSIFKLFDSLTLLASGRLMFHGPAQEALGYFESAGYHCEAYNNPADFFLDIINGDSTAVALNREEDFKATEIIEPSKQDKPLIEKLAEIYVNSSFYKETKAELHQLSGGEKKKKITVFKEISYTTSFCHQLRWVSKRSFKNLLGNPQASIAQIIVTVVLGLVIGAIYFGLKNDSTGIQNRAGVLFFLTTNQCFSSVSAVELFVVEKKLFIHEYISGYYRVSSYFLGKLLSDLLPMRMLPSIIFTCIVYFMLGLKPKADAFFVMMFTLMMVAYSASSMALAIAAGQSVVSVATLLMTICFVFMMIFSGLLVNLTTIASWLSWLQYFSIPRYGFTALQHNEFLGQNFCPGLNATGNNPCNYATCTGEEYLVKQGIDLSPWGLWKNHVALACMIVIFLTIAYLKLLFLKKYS

[3] = target: T2, Multidrug resistance-associated protein 1 (Homo sapiens, UniProt P33527); assay: Inhibition of ABCC1 in human H69AR cells preincubated for 30 mins followed by calcein-AM addition measured at 60 secs time interval by fluorescence assay; type: cell-based; procedure, shortened: as §1
[4] = target: T3, ATP-dependent translocase ABCB1 (Homo sapiens, UniProt P08183); assay: (§2) Reversal of ABCB1 (unknown origin)-mediated multidrug resistance in MDCK2 cells co-expressing MDR1 (unknown origin) assessed as resistance factor by measuring [GI50(resistant cell line without or with compound)/ GI50(sensitive cell line)] at 5 uM incubated for 72 hrs by MTT assay (reference value: 17); type: cell-based
Procedure, shortened: (§3)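 MDR reversal assay with daunorubicin at 10 nM–10 µM, alone or with test compound at 0.5, 1, 5 or 10 µM. Resistant cells were ABCB1-overexpressing A2780/ADR or MDCK II MDR1, with sensitive A2780 or MDCK II cells as comparators. Resistance factor = resistant GI50 / sensitive GI50. EC50 was derived from resistance factors versus modulator concentration. Values are from ≥3 experiments in duplicate ± SEM.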

[5] = target: T2, Multidrug resistance-associated protein 1; assay: Reversal of ABCC1-mediated multidrug resistance in human H69AR cells assessed as resistance factor by measuring [GI50(resistant cell line without or with compound)/ GI50(sensitive cell line)] at 10 uM incubated for 72 hrs by MTT assay (reference value: 8.2); type: cell-based
[6] = target: T2, Multidrug resistance-associated protein 1; assay: Competitive inhibition of ABCC1-mediated calcein-AM transport in human H69AR cells at 0.316 to 1.78 uM by Lineweaver-Burk plot analysis; type: cell-based
Procedure, shortened: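 Kinetic study of calcein AM transport by Lineweaver-Burk analysis. ABCC1 was studied in H69AR cells with calcein AM at 0.25, 0.3, 0.45, 0.6 and 0.8 µM and inhibitor at 0.316, 0.562, 1.00 and 1.78 µM plus a zero control. ABCB1 was studied in A2780/ADR cells with calcein AM at 0.2–0.8 µM and inhibitor at 0.056, 0.100, 0.178 and 0.316 µM plus a zero control.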

[7] = target: T2, Multidrug resistance-associated protein 1; assay: as §2, with “of ABCC1” for “of ABCB1”, “co-expressing MRP1” for “co-expressing MDR1”, “at 0.5” for “at 5”, “value: 7)” for “value: 17)”; type: cell-based
[8] = target: T2, Multidrug resistance-associated protein 1; assay: as §2, with “of ABCC1” for “of ABCB1”, “co-expressing MRP1” for “co-expressing MDR1”, “at 1” for “at 5”, “value: 7)” for “value: 17)”; type: cell-based
[9] = Growth inhibition of MDCK2 cells co-expressing BCRP (unknown origin) after 72 hrs by MTT assay; type: ADME, cell-based, Canis lupus familiaris, MDCK-II; conditions: dog
Procedure, shortened: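 MTT-based cytotoxicity assay giving GI50 of the compound alone in each listed parental, selected or transfected cell line.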

[10] = target: T2, Multidrug resistance-associated protein 1; assay: Reversal of ABCC1-mediated multidrug resistance in human H69AR cells assessed as resistance factor by measuring [GI50(resistant cell line without or with compound)/ GI50(sensitive cell line)] at 5 uM incubated for 72 hrs by MTT assay (reference value: 8.2); type: cell-based
[11] = target: T2, Multidrug resistance-associated protein 1; assay: as §2, with “ABCC1” for “ABCB1”, “MRP1” for “MDR1”, “7)” for “17)”; type: cell-based
[12] = target: T3, ATP-dependent translocase ABCB1; assay: Reversal of ABCB1-mediated multidrug resistance in human A2780/ADR cells assessed as resistance factor by measuring [GI50(resistant cell line without or with compound)/ GI50(sensitive cell line)] at 5 uM incubated for 72 hrs by MTT assay (reference value: 49); type: cell-based; procedure, shortened: as §3
[13] = target: T2, Multidrug resistance-associated protein 1; assay: as §2, with “of ABCC1” for “of ABCB1”, “co-expressing MRP1” for “co-expressing MDR1”, “at 10” for “at 5”, “value: 7)” for “value: 17)”; type: cell-based
ABCB1 (P-gp) = assay: Therapeutic index, ratio of GI50 for human A2780/ADR cells to IC50 for ABCB1 in human A2780/ADR cells; type: toxicity, cell-based; conditions: read-out: TI
Procedure, shortened: (§4)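 Therapeutic ratio = GI50 from the MTT cytotoxicity assay / IC50 from the inhibition assay in the same cell line. The cell lines were H69AR (calcein AM, ABCC1), A2780/ADR (calcein AM, ABCB1) and MDCK II BCRP (pheophorbide A, ABCG2).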

ABCC1 (MRP1) [14] = assay: Therapeutic index, ratio of GI50 for human H69AR cells to IC50 for ABCC1 in human H69AR cells; type: toxicity, cell-based; conditions: read-out: TI; procedure, shortened: as §4
ABCG2 (BCRP) = assay: Therapeutic index, ratio of GI50 for MDCK2 cells co-expressing BCRP (unknown origin) to IC50 for ABCG2 (unknown origin) expressed in MDCK2 cells co-expressing BCRP (unknown origin); type: toxicity, cell-based; conditions: dog, read-out: TI; procedure, shortened: as §4

T2 sequence (P33527 whole entry): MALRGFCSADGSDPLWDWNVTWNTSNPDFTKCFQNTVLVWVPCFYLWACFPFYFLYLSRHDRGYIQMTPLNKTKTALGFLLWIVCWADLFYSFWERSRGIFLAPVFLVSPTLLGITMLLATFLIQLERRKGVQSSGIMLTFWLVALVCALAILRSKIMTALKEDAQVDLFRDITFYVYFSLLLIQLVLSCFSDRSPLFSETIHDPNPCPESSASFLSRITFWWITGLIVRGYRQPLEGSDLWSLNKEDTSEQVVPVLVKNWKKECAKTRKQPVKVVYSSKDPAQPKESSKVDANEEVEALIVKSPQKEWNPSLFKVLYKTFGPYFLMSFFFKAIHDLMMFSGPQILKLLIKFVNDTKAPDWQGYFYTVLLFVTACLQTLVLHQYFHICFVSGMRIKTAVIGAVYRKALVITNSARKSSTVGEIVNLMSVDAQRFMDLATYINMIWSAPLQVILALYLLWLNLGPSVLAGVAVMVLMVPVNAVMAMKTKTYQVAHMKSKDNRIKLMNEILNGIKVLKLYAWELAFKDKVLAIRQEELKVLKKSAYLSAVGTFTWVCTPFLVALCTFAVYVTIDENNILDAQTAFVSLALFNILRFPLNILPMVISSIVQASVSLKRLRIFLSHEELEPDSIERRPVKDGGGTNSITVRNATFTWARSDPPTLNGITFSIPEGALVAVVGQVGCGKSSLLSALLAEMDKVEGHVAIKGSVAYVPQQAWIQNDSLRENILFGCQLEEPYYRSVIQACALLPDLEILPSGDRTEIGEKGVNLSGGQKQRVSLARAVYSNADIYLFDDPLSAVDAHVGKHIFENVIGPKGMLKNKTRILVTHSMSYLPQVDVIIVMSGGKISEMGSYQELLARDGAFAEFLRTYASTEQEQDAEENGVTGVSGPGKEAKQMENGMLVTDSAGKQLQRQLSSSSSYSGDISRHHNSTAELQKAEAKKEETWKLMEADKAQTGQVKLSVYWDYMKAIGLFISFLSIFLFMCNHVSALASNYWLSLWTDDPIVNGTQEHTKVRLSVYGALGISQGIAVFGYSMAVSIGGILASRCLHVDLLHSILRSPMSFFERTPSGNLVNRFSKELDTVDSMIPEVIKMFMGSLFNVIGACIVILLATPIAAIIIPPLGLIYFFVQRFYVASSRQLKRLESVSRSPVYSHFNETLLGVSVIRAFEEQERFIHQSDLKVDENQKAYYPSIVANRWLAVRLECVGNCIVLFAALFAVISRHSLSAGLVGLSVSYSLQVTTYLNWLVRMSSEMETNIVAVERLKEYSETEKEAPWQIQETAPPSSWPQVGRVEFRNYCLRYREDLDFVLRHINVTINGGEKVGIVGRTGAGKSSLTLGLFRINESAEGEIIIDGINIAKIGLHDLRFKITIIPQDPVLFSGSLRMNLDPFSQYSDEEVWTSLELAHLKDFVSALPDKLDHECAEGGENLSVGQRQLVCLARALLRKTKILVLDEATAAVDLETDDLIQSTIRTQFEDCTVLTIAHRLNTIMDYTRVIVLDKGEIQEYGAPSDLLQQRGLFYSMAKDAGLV
T3 sequence (P08183 whole entry): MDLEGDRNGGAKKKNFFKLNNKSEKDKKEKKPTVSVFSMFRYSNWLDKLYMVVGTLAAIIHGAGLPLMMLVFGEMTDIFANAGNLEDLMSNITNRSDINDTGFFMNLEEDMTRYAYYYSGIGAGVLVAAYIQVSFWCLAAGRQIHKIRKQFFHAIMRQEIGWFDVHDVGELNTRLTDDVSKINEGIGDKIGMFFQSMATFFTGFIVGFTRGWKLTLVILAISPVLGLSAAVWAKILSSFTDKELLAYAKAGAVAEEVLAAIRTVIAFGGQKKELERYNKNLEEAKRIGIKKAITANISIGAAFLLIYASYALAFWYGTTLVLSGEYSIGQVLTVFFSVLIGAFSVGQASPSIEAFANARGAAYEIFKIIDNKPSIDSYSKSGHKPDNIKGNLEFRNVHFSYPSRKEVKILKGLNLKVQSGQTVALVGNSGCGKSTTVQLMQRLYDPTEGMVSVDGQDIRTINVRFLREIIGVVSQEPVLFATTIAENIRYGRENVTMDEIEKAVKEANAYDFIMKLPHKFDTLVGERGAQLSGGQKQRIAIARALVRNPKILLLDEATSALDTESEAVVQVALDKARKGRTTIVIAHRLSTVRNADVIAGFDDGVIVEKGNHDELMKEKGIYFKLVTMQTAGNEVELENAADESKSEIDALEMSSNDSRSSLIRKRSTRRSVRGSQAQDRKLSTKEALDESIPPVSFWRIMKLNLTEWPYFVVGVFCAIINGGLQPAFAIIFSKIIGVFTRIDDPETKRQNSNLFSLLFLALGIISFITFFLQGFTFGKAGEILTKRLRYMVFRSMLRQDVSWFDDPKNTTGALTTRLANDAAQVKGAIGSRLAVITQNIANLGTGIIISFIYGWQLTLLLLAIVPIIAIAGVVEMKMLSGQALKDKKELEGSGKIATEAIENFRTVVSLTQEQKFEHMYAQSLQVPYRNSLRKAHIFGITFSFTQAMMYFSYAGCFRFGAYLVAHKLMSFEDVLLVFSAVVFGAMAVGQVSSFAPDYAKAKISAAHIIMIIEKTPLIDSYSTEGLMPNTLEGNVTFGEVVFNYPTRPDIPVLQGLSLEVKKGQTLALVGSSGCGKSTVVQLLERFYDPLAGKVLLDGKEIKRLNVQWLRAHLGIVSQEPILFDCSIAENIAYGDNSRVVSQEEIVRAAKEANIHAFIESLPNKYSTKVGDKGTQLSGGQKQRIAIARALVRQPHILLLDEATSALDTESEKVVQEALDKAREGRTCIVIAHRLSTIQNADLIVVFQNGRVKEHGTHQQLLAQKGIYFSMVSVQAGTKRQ
Sequence of ABCC1 (MRP1) (Homo sapiens, UniProt P33527) (P33527 whole entry): as the sequence (P33527 whole entry) above

inhibition at 1 min, 10 µM (ABCC1 (MRP1) [1]): ≥ 20% | RatioGI50 [2]: 53 | IC50 [3]: 5.04 µM | RatioGI50 [4]: 0.9 | RatioGI50 [5]: 3 | inhibition (INH) [6]: Active | RatioGI50 [7]: 4.7 | RatioGI50 [8]: 3.4 | RatioGI50 [10]: 3.8 | RatioGI50 [11]: 2.2 | RatioGI50 [12]: 6.3 | RatioGI50 [13]: 1.4
Compound: CC1CCc2c(sc3nc(-c4cccnc4)nc(N4CCN(C(C(N)=O)c5ccccc5)CC4)c23)C1 (stereo unspecified)
GI50 at 72 h [9]: 16.4 µM | selectivity ratio (ABCB1 (P-gp)): 14.9 | selectivity ratio (ABCC1 (MRP1) [14]): 11.3 | selectivity ratio (ABCG2 (BCRP)): 6.9
